{"data": "Experimental data gathered from unrelated publications", "read-out": "cell growth or viability", "note": "Protocols differ between the studies behind these lines."}
{"SMILES": "Cc1ccc(-c2cc(-c3ccc(Cl)c(F)c3)c3c(=O)[nH]c(=O)[nH]c3n2)cc1", "cell line": "PC-3", "method": "MTT", "time": "48 h", "quantity": "IC50", "result": "21.2 µM"}
{"SMILES": "Cc1nc(NC(=O)N2CCC[C@H]2C(N)=O)sc1-c1ccnc(C(C)(C)C(F)(F)F)c1", "cell line": "A549", "method": "MTT", "quantity": "IC50", "result": "11.1 µM"}
{"SMILES": "Cc1ccc(-c2cc(-c3ccc(Cl)cc3)c3c(=O)n(C)c(=O)n(C)c3n2)cc1", "cell line": "PC-3", "method": "MTT", "time": "48 h", "quantity": "IC50", "result": "11.7 µM"}
{"SMILES": "CCc1c(C)c2ccc(OCc3nnc(S)n3N)c(C)c2oc1=O", "cell line": "PC-3", "method": "MTT", "concentration": "125 µg/mL", "quantity": "viability", "result": "11.3%"}
{"SMILES": "O=C(C=Cc1ccc(F)cc1)Nc1cc(-c2ccnc(N3CCC(O)CC3)c2)ccn1", "cell line": "A549", "method": "MTT", "concentration": "5 µM", "quantity": "inhibition", "result": "65.9%"}
{"SMILES": "Cc1nc(Nc2ccc3c(c2)/C(=C/c2ccccc2)C(=O)N3C)c2ccccc2n1", "cell line": "A549", "method": "MTT", "quantity": "IC50", "result": "27.8 µM"}
{"SMILES": "Cc1cc(NC(=O)C=Cc2ccccc2)cc(-c2ccnc(N3CCOCC3)c2)c1", "cell line": "A549", "method": "MTT", "concentration": "5 µM", "quantity": "inhibition", "result": "17.7%"}
{"SMILES": "COc1cc2ncnc(Nc3ccc4c(c3)/C(=C/c3ccccc3)C(=O)N4C)c2cc1OC", "cell line": "A549", "method": "MTT", "quantity": "IC50", "result": "14.4 µM"}
{"SMILES": "O=C(C=Cc1ccccc1)Nc1cccc(-c2ccnc(N3CCC(CO)CC3)c2)c1", "cell line": "A549", "method": "MTT", "concentration": "5 µM", "quantity": "inhibition", "result": "59.1%"}
{"SMILES": "C=CC(=O)NC1CCN(c2ncc3ncnc(Nc4ccc(Oc5ccc6c(c5)ncn6C)c(C)c4)c3n2)CC1", "cell line": "A549", "quantity": "EC50", "result": "6.34 µM"}
{"SMILES": "CC(=NNC(=O)COc1ccc2c(C)c(Cc3ccccc3)c(=O)oc2c1C)c1ccc(Br)cc1", "cell line": "PC-3", "method": "MTT", "concentration": "500 µg/mL", "quantity": "viability", "result": "2.33%"}
{"SMILES": "COc1ccc(-c2cc(-c3ccc(C)cc3)nc3[nH]c(=O)[nH]c(=O)c23)cc1OC", "cell line": "PC-3", "method": "MTT", "time": "48 h", "quantity": "IC50", "result": "39.1 µM"}
{"SMILES": "C=CCOc1ccc2c(C)c(CC)c(=O)oc2c1C", "cell line": "PC-3", "method": "MTT", "concentration": "500 µg/mL", "quantity": "viability", "result": "7.08%"}
{"SMILES": "Cc1cccc(/C=C/C(=O)Nc2cc(-c3ccnc(N4CCOCC4)c3)ccn2)c1", "cell line": "A549", "method": "MTT", "concentration": "5 µM", "quantity": "inhibition", "result": "74.9%"}
{"SMILES": "C=CCNC(=S)NNC(=O)COc1ccc2c(C)c(CC)c(=O)oc2c1C", "cell line": "PC-3", "method": "MTT", "concentration": "1000 µg/mL", "quantity": "viability", "result": "2.65%"}
{"SMILES": "COc1cccc2c1C(=O)c1c(O)c3c(c(O)c1C2=O)C[C@@](O)(C(=O)CO)C[C@@H]3O[C@H]1C[C@H](N)[C@H](O)[C@H](C)O1", "cell line": "HUVEC", "method": "MTT", "time": "24 h", "quantity": "IC50", "result": "6.5 µM"}
{"SMILES": "COc1cccc2c1C(=O)c1c(O)c3c(c(O)c1C2=O)C[C@@](O)(C(=O)CO)C[C@@H]3O[C@H]1C[C@H](N)[C@H](O)[C@H](C)O1", "cell line": "A549", "method": "MTT", "concentration": "100 µg/mL", "time": "48 h", "notes": "serum-free", "quantity": "viability", "result": "12.4%"}
{"SMILES": "CCNC(=S)NNC(=O)COc1ccc2c(C)c(CC)c(=O)oc2c1C", "cell line": "PC-3", "method": "MTT", "concentration": "31.25 µg/mL", "quantity": "viability", "result": "99%"}
{"SMILES": "CC(C)C[C@@H]1NC(=O)[C@@H](N(C)C(=O)[C@H](CC2CCC2)NC(=O)[C@@H]2C[C@@H](F)CN2C(=O)C2(C(F)(F)F)CC(F)(F)C2)CCCCNC(=O)C2(CC2)NC(=O)[C@H](Cc2cc(Cl)ccc2Cl)N(C)C1=O", "cell line": "NCI-H1048", "method": "MTT", "time": "5 days", "quantity": "GI50", "result": "32 nM"}
{"SMILES": "CCc1c(C)c2ccc(OCC(=O)NN=Cc3ccc([N+](=O)[O-])cc3)cc2oc1=O", "cell line": "PC-3", "method": "MTT", "concentration": "500 µg/mL", "quantity": "viability", "result": "5.32%"}
{"SMILES": "O=C(C=Cc1cccc(F)c1)Nc1cc(-c2ccnc(N3CCC(O)CC3)c2)ccn1", "cell line": "A549", "method": "MTT", "concentration": "5 µM", "quantity": "inhibition", "result": "65%"}
{"SMILES": "Cc1c(Cc2ccccc2)c(=O)oc2c(C)c(OCC(=O)NN=Cc3ccccc3)ccc12", "cell line": "PC-3", "method": "MTT", "concentration": "31.25 µg/mL", "quantity": "viability", "result": "42.1%"}
{"SMILES": "Cc1cc(NC(=O)C=Cc2ccccc2)cc(-c2ccnc(N3CCC(O)CC3)c2)c1", "cell line": "A549", "method": "MTT", "concentration": "5 µM", "quantity": "inhibition", "result": "37.6%"}
{"SMILES": "CCc1c(C)c2ccc(OCC(=O)NNC(=S)Nc3ccccc3)c(C)c2oc1=O", "cell line": "PC-3", "method": "MTT", "concentration": "31.25 µg/mL", "quantity": "viability", "result": "48.3%"}
{"SMILES": "O=C(C=Cc1ccccc1)Nc1cc(-c2ccnc(N3CCC(O)CC3)c2)ccn1", "cell line": "A549", "method": "MTT", "concentration": "5 µM", "quantity": "inhibition", "result": "73.1%"}
{"SMILES": "O=C(O)c1ccc2c(c1)nc(Nc1cccc(Cl)c1)c1ccncc12", "cell line": "NCI-H522", "method": "crystal violet", "time": "48 h", "quantity": "IC50", "result": "3.1 µM"}
{"SMILES": "O=C(C=Cc1ccccc1)Nc1cc(-c2ccnc(N3CCOCC3)c2)ccn1", "cell line": "A549", "method": "MTT", "concentration": "5 µM", "quantity": "inhibition", "result": "76.7%"}
{"SMILES": "Cc1nc(Nc2ccc3c(c2)CC(=O)N3)c2ccccc2n1", "cell line": "A549", "method": "MTT", "quantity": "IC50", "result": "28.5 µM"}
